Columns and labels:
[1] = tested on: A549; experiment: Antitumor activity against human A549 cells xenografted BALB/cA mouse at 16 mg/kg, iv relative to control; format: functional
In short: (§1)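 A549 NSCLC cells were injected s.c. into BALB/cA nude mice (18 ± 3 g, 6 per group). After 2–3 passages, tumors were grafted s.c. at the right oxter. Once tumors were palpable (about 100–300 mm³ in methods; 80–150 mm³ in table footnote), mice were randomized to untreated, docetaxel or treated groups, dosed i.v., and measured by calipers 3 times weekly. T/C% = mean treated/mean control tumor volume × 100, read at day 14.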

[2] = tested on: SK-OV-3; experiment: Cytotoxicity against human SKOV3 cells after 72 hrs by SRB assay; format: functional, cell-based; details: SK-OV-3, 72 h
In short: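 SK-OV-3 ovarian cells were grown in RPMI 1640 with 10% FBS at 37 °C and 5% CO2, seeded at 0.4–1.0 × 10⁴ cells/well and treated after 24 h. Compounds were dissolved in DMSO (≤0.1% final) and tested at at least five concentrations for 72 h. Growth was read by SRB at OD 520 nm; tests were run 3 times in quadruplicate. IC50 came from survival-versus-concentration curves.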

[3] = Toxicity in Kunming mouse assessed as survival; format: organism-based; details: in vivo
In short: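 Healthy Kunming mice of both sexes, 18–22 g, split into 7 weight-matched groups of 10. Single i.p. dose at 92.0, 115.0, 143.0, 179.0, 224.0, 280.0 or 350.0 mg/kg. Behaviour, body weight and deaths recorded over 14 days. LD₅₀ with 95% confidence limits derived by the Bliss method.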

[4] = tested on: Mus musculus; experiment: Toxicity in BALB/cA nude mouse assessed as change in body weight at 16 mg/kg, iv; details: in vivo
[5] = tested on: Mus musculus; experiment: Toxicity in BALB/cA nude mouse assessed as change in body weight at 12 mg/kg, iv; details: in vivo
[6] = tested on: Mus musculus; experiment: Toxicity in BALB/cA nude mouse assessed as survival at 12 mg/kg, iv; details: in vivo
[7] = tested on: Mus musculus; experiment: Toxicity in BALB/cA nude mouse assessed as survival at 16 mg/kg, iv; details: in vivo
[8] = tested on: A549; experiment: Antitumor activity against human A549 cells xenografted BALB/cA mouse at 12 mg/kg, iv relative to control; format: functional; in short: as §1
[9] = tested on: A549; experiment: Antitumor activity against human A549 cells xenografted BALB/cA mouse at 18 mg/kg, iv relative to control; format: functional; in short: as §1
[10] = tested on: Mus musculus; experiment: Toxicity in BALB/cA nude mouse assessed as survival at 18 mg/kg, iv; details: in vivo
[11] = tested on: Mus musculus; experiment: Toxicity in BALB/cA nude mouse assessed as change in body weight at 18 mg/kg, iv; details: in vivo

SMILES: CC(=O)O[C@@]12CO[C@@H]1C[C@H](O)[C@@]1(C)C(=O)[C@H](O)C3=C(C)[C@@H](OC(=O)[C@H](O)[C@@H](NC(=O)OC(C)(C)CF)c4ccccc4)C[C@@](O)([C@@H](OC(=O)c4ccccc4)[C@H]21)C3(C)C
- T/C [1]: 37.9%
- IC50 [2]: 3800 pM
- LD50 [3]: 74.1 mg/kg
- Activity [4]: -22%
- Activity [5]: -19.1%
- Activity [6]: Non-toxic
- Activity [7]: Non-toxic
- T/C [8]: 41.5%

SMILES: CC(=O)O[C@@]12CO[C@@H]1C[C@H](O)[C@@]1(C)C(=O)[C@H](O)C3=C(C)[C@@H](OC(=O)[C@H](O)[C@@H](NC(=O)OC(C)(C)C(F)(F)F)c4ccccc4)C[C@@](O)([C@@H](OC(=O)c4cccc(F)c4)[C@H]21)C3(C)C
- IC50 [2]: 34000 pM

SMILES: CC(=O)O[C@@]12CO[C@@H]1C[C@H](O)[C@@]1(C)C(=O)[C@H](O)C3=C(C)[C@@H](OC(=O)[C@H](O)[C@@H](NC(=O)OC(C)(C)CF)c4ccccc4)C[C@@](O)([C@@H](OC(=O)c4cccc(F)c4)[C@H]21)C3(C)C
- T/C [9]: 30.2%
- Activity [10]: Non-toxic
- Activity [11]: -31.3%
- IC50 [2]: 30 pM
- Activity [5]: -18%
- Activity [6]: Non-toxic
- T/C [8]: 53.7%

SMILES: CC(=O)O[C@@]12CO[C@@H]1C[C@H](O)[C@@]1(C)C(=O)[C@H](O)C3=C(C)[C@@H](OC(=O)[C@H](O)[C@@H](NC(=O)OC(C)(C)C(F)(F)F)c4ccccc4)C[C@@](O)([C@@H](OC(=O)c4ccccc4)[C@H]21)C3(C)C
- T/C [9]: 72%
- Activity [10]: Non-toxic
- Activity [11]: -9.7%
- IC50 [2]: 10 pM
- Activity [5]: 0%
- Activity [6]: Non-toxic
- T/C [8]: 91.8%

SMILES: CC(=O)O[C@@]12CO[C@@H]1C[C@H](O)[C@@]1(C)C(=O)[C@H](O)C3=C(C)[C@@H](OC(=O)[C@H](O)[C@@H](NC(=O)OC(C)(C)C(F)F)c4ccccc4)C[C@@](O)([C@@H](OC(=O)c4ccccc4)[C@H]21)C3(C)C
- T/C [9]: 83.5%
- Activity [10]: Non-toxic
- Activity [11]: -7.7%
- IC50 [2]: 20 pM
- Activity [5]: 0%
- Activity [6]: Non-toxic
- T/C [8]: 91.5%

SMILES: CC(=O)O[C@@]12CO[C@@H]1C[C@H](O)[C@@]1(C)C(=O)[C@H](O)C3=C(C)[C@@H](OC(=O)[C@H](O)[C@@H](NC(=O)OC(C)(C)C(F)F)c4ccccc4)C[C@@](O)([C@@H](OC(=O)c4cccc(F)c4)[C@H]21)C3(C)C
- T/C [9]: 24.4%
- Activity [10]: Non-toxic
- Activity [11]: -26.7%
- IC50 [2]: 50 pM
- Activity [5]: -16.5%
- Activity [6]: Non-toxic
- T/C [8]: 51.7%

SMILES: CC(=O)O[C@@]12CO[C@@H]1C[C@H](O)[C@@]1(C)C(=O)[C@H](O)C3=C(C)[C@@H](OC(=O)[C@H](O)[C@@H](NC(=O)OC(C)(C)C)c4ccccc4)C[C@@](O)([C@@H](OC(=O)c4ccccc4)[C@H]21)C3(C)C.O.O.O [DOCETAXEL]
- IC50 [2]: 3400 pM
- Activity [5]: -19.6%
- Activity [6]: Non-toxic
- T/C [8]: 43%

— ChEMBL document CHEMBL1153862, “Design, synthesis and biological evaluation of novel fluorinated docetaxel analogues” (Eur J Med Chem, 2009)
